What was measured:
Caspase-1 = target: T1, Caspase-1 (Homo sapiens, UniProt P29466); assay: Inhibition of human recombinant caspase 1
T1 sequence (P29466 whole entry): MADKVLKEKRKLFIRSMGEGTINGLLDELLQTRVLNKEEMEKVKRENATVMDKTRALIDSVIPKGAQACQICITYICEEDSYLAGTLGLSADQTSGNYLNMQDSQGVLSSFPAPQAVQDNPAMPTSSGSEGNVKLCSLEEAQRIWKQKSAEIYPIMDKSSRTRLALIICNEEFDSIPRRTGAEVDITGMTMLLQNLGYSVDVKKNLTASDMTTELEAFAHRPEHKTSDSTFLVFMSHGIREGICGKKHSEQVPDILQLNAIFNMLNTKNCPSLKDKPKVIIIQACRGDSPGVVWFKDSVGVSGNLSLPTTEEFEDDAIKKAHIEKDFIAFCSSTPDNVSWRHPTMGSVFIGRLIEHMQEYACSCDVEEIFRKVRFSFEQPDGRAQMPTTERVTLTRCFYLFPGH
In short: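 Recombinant human caspase-1 stored at -80 °C as aliquots and used at 1:20 dilution; enzyme preincubated with inhibitor (Ki determinations). Substrate Ac-Trp-Glu-His-Asp-AMC, 5 μM final. AMC release followed kinetically, excitation 380 nm, emission 460 nm.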

Caspase-8 = Caspase-8 (Homo sapiens, UniProt Q14790); assay: Inhibition of caspase 8
Caspase-8, sequence (Q14790 217-374 limits assumed): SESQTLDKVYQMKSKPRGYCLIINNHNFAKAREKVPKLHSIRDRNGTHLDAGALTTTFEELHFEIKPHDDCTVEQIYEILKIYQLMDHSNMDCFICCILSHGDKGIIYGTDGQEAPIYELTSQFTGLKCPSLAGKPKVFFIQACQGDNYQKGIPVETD
Caspase-8, sequence (Q14790 385-479 limits assumed): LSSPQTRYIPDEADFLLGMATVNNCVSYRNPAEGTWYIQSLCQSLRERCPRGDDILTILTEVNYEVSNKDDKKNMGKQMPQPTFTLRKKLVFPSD

| Ki (Caspase-1) [nM] | IC50 (Caspase-1) [nM] | IC50 (Caspase-8) [nM] | Compound |
| --- | --- | --- | --- |
| > 50000 |  |  | CC(C)[C@H](NC(=O)c1ccc2ccccc2c1)C(=O)N[C@@H](C)C(=O)N[C@H](CCCc1ccccc1)CC(=O)O |
|  | 0.2 |  | CC(C)[C@H](NC(=O)c1ccc2ccccc2c1)C(=O)N[C@@H](C)C(=O)N[C@H](C=O)CC(=O)O |
| 945 |  |  | CC(C)[C@H](NC(=O)c1ccc2ccccc2c1)C(=O)N[C@@H](C)C(=O)N[C@H](CNC1CCCCC1)CC(=O)O |
| 128 |  |  | CC(C)[C@H](NC(=O)c1ccc2ccccc2c1)C(=O)N[C@@H](C)C(=O)N[C@@H](CC(=O)O)CN(C)C1CCCCC1 |
| 1370 |  |  | CC(C)[C@H](NC(=O)c1ccc2ccccc2c1)C(=O)N[C@@H](C)C(=O)N[C@H](CNCc1ccc(O)cc1)CC(=O)O |
| 209 |  |  | CC(C)[C@H](NC(=O)c1ccc2ccccc2c1)C(=O)N[C@@H](C)C(=O)N[C@H](CNCc1ccc2c(c1)OCO2)CC(=O)O |
| 1820 |  |  | CC(C)[C@H](NC(=O)c1ccc2ccccc2c1)C(=O)N[C@@H](C)C(=O)N[C@H](CNCc1ccc(C(N)=O)cc1)CC(=O)O |
| 47 |  | 100000 | CC(C)[C@H](NC(=O)c1ccc2ccccc2c1)C(=O)N[C@@H](C)C(=O)N[C@H](CNCc1ccccc1O)CC(=O)O |
| 1200 |  |  | CC(C)[C@H](NC(=O)c1ccc2ccccc2c1)C(=O)N[C@@H](C)C(=O)N[C@H](CNCc1ccccc1F)CC(=O)O |
| 600 |  |  | CC(C)[C@H](NC(=O)c1ccc2ccccc2c1)C(=O)N[C@@H](C)C(=O)N[C@H](CNCc1ccccc1)CC(=O)O |
| 1890 |  |  | CC(C)[C@H](NC(=O)c1ccc2ccccc2c1)C(=O)N[C@@H](C)C(=O)N[C@@H](CC(=O)O)CN(C)Cc1ccccc1 |
| 965 |  |  | COc1ccccc1CNC[C@H](CC(=O)O)NC(=O)[C@H](C)NC(=O)[C@@H](NC(=O)c1ccc2ccccc2c1)C(C)C |

Source: ChEMBL document CHEMBL1157618, “Noncovalent tripeptidyl benzyl- and cyclohexyl-amine inhibitors of the cysteine protease caspase-1” (J Med Chem, 2010)
